Results of several laboratories.
Protocols differ between the studies behind these lines.
Target: Cytochrome P450 1A2 (CYP1A2, Homo sapiens, UniProt P05177)
Effect on: enzyme activity
Action: inhibitor
Sequence (P05177 1-516, as in one of the studies): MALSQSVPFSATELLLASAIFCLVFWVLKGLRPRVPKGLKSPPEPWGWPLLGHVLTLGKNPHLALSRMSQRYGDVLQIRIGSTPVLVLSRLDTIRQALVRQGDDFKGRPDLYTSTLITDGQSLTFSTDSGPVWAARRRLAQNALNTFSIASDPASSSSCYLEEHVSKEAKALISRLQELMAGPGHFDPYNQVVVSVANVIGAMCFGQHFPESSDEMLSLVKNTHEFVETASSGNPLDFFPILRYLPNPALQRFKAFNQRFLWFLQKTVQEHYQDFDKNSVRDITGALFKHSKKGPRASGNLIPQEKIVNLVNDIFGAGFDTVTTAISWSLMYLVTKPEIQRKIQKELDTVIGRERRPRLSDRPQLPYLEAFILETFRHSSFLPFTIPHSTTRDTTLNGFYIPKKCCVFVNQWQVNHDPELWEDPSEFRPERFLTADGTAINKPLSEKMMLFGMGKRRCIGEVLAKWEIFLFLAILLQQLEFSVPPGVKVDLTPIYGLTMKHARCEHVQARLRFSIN

| SMILES | assay | test system | setting | endpoint | result |
| --- | --- | --- | --- | --- | --- |
| Cc1cc(C)c2c(c1)[C@@H](N(Cc1cc(C(F)(F)F)cc(C(F)(F)F)c1)c1nnn(C)n1)CCCN2C[C@H]1CC[C@H](C(=O)O)CC1 |  | human, liver microsomes | pH 7.4 | Ki | 7.1 µM |
| C#Cc1cccc2oc(-c3ccccc3)cc(=O)c12 |  |  | 6 min, pH 7.6 | Ki | 0.81 µM |
| NS(=O)(=O)NCCNc1nonc1C(=NO)Nc1ccc(F)c(Br)c1 | fluorescence |  |  | IC50 | > 10 µM |
| Cc1ccc2nc(-c3ccccc3)c(CNc3ccc(F)cc3)n2c1 |  |  |  | IC50 | 1.8 µM |
| CCCCCNC(=N)N/N=C/c1c[nH]c2ccc(OC)cc12 | fluorescence |  |  | IC50 | 347 µM |
| COc1ccc2c(Cc3ccccc3F)c3n(c(=O)c2c1OC)CCc1cc2c(cc1-3)OCO2 |  |  |  | IC50 | > 10 µM |
| CCCN(CCC)CCc1cccc2c1CC(=O)N2 | fluorescence |  |  | IC50 | 540 µM |
| C#Cc1cccc(-c2cc(=O)c3ccccc3o2)c1 |  |  | 6 min, pH 7.6 | Ki | 0.8 µM |
| CCc1cc(/C(C)=N/OCc2ccc(C3CCCCC3)c(C(F)(F)F)c2)ccc1CN1CC(C(=O)O)C1 |  | human, liver microsomes | 20 min | IC50 | > 1.1 µM |
| CC1=CC(=O)C(C(C)C)=CC1=O | fluorescence |  | pH 7.4 | IC50 | 557 µM |
| CCC(C)(C)C(=O)O[C@H]1C[C@@H](C)C=C2C=C[C@H](C)[C@H](CC[C@@H](O)C[C@@H](O)CC(=O)O)[C@H]21 | fluorescence |  |  | IC50 | > 100 µM |
| C[C@H]1CN(c2n[nH]c3nc(N[C@H]4CC[C@H](NS(=O)(=O)CCC(F)(F)F)CC4)ncc23)CCO1 |  |  |  | IC50 | > 100 µM |
